Test results published in ChEMBL document CHEMBL1144520, “Synthesis of 5-deazaflavin derivatives and their activation of p53 in cells” (2007).
The source made the active and inactive calls. No cut-off for these calls is given here.

Legend:
RKO [1] = test: Stabilization of p53 level in RKO cells; format: functional, cell-based; settings: Homo sapiens
RPE = test: Induction of p21WAF1/CIP1 level in RPE cells; format: functional, cell-based; settings: Homo sapiens
Procedure, shortened: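 Primary human retinal pigment epithelial (RPE) cells were exposed to each compound at 1–20 µM for 24 h. Whole-cell extracts were resolved by SDS 12% polyacrylamide gel electrophoresis and read out by Western blotting.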

RKO [2] = test: Cell cycle arrest in RKO cells by accumulation at G2 phase; format: functional, cell-based; settings: Homo sapiens
RKO [3] = test: Cell cycle arrest in RKO cells by accumulation at G2/M phase; format: functional, cell-based; settings: Homo sapiens
RKO/E6 = test: Induction of apoptosis in RKO/E6 cells; format: functional, cell-based; settings: Homo sapiens
Procedure, shortened: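 RKO/E6 cells are RKO cells expressing HPV16 E6 protein, which inactivates endogenous p53. They are used to test p53 dependence of the apoptotic response.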

RKO [4] = test: Cell cycle arrest in RKO cells by accumulation at G1 phase; format: functional
RKO [5] = test: Induction of apoptosis in RKO cells; format: functional, cell-based; settings: Homo sapiens

Compound | Activity (RKO [1]) | Activity (RPE) | Activity (RKO [2]) | Activity (RKO [3]) | Activity (RKO/E6) | Activity (RKO [4]; Homo sapiens) | Activity (RKO [4]) | Activity (RKO [5])
O=c1nc2n(-c3ccccc3Cl)c3ccc([N+](=O)[O-])cc3cc-2c(=O)[nH]1 | Active | Active | Active | Active | Active | – | – | –
O=c1nc2n(-c3ccccc3Cl)c3cccc(Cl)c3cc-2c(=O)[nH]1 | Active | – | Active | Active | Active | – | – | –
O=c1nc2n(-c3ccc(Cl)cc3)c3cccc(Cl)c3cc-2c(=O)[nH]1 | Active | Active | – | – | inactive | Active | – | –
Cc1ccc(-n2c3nc(=O)[nH]c(=O)c-3cc3c(Cl)cccc32)cc1 | Active | Active | – | – | inactive | – | 73% | –
O=c1nc2n(-c3cccc(Cl)c3)c3ccc([N+](=O)[O-])cc3cc-2c(=O)[nH]1 | Active | Active | – | – | inactive | – | 75% | –
Cc1ccc(-n2c3nc(=O)[nH]c(=O)c-3cc3c(C(F)(F)F)cccc32)cc1 | inactive | inactive | – | – | inactive | – | 62% | inactive
O=c1nc2n(-c3ccc(Cl)cc3)c3ccc(C(F)(F)F)cc3cc-2c(=O)[nH]1 | inactive | inactive | – | – | inactive | – | – | inactive
